Measured values: ChEMBL document CHEMBL3414546, “Design, synthesis and structure-activity relationship of oxazolidinone derivatives containing novel S4 ligand as FXa inhibitors” (Eur J Med Chem, 2015)
≈ marks a conversion by molar mass, not a printed value.

Experiments:
Coagulation factor X [1] = target: T1, Coagulation factor X (Homo sapiens, UniProt P00742); test: Inhibition of F10a in human plasma assessed as doubling of activated partial thromboplastin time
In short: (§1)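 Plasma came from human volunteer or rabbit blood anticoagulated with 3.8% sodium citrate and centrifuged at 2000 g for 10 min. The DMSO stock was serially diluted in plasma. Clotting time was measured on control plasma and on plasma with five to seven inhibitor concentrations. The concentration doubling clotting time was estimated from the concentration-response curve.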

Coagulation factor X [2] = target: T2, Coagulation factor X (Oryctolagus cuniculus, UniProt O19045); test: Inhibition of F10a in rabbit plasma assessed as doubling of prothombin time
T2 sequence (O19045 whole entry): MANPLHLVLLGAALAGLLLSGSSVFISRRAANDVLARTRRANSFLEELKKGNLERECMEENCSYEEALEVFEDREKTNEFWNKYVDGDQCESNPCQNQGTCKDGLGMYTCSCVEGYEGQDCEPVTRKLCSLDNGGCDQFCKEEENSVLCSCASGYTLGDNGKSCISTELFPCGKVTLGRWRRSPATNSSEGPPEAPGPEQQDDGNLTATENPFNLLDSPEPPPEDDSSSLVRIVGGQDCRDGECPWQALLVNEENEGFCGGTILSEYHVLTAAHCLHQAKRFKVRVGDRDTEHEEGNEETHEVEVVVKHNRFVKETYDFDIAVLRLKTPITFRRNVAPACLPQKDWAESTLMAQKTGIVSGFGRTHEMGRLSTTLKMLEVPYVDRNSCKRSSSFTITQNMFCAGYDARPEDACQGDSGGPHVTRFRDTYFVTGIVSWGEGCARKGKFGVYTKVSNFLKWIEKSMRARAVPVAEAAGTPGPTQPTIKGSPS
In short: (§2)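 Citrated (3.8% sodium citrate) blood from healthy human volunteers or rabbit was spun at 2000 g for 10 min. The DMSO stock was diluted in plasma, 5–7 inhibitor concentrations were tested, and prothrombin time was read with Thromborel-S on an automated temperature-controlled coagulometer in duplicate. PTCT2 (the concentration doubling clotting time) came from regression of the concentration-response curve.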

Coagulation factor X [3] = target: T1, Coagulation factor X; test: Inhibition of F10a in human plasma assessed as doubling of prothombin time; in short: as §2
Coagulation factor X [4] = target: T1, Coagulation factor X; test: Inhibition of human F10a using S-2765 as substrate at 0.1 uM after 45 mins by spectra max analysis relative to control
In short: (§3)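 Purified human FXa (10 ng) was used with chromogenic substrate S-2765 at 500 µM in 50 mM Tris-HCl pH 7.5, […], 1 mM CaCl2 and 2.5% DMSO (final). Compound was incubated for 45 min at 37 °C, and absorbance was read at 405 nm. Percent inhibition came from reaction velocity versus DMSO control. IC50 was taken from a plot of inhibition against concentration.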

Coagulation factor X [5] = target: T2, Coagulation factor X; test: Inhibition of F10a in rabbit plasma assessed as doubling of activated partial thromboplastin time; in short: as §1
[6] = Solubility of the compound by Chinese pharmacopoeia 2010 edition of the second collection method; format: physicochemical
Coagulation factor X [7] = target: T1, Coagulation factor X; test: Inhibition of human F10a using S-2765 as substrate after 45 mins by spectra max analysis; in short: as §3

T1 sequence (P00742 41-179 limits assumed): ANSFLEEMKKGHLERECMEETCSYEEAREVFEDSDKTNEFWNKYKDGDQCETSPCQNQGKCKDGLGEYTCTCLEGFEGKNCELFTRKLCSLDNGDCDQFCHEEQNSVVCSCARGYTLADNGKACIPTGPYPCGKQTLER
T1 sequence (P00742 235-488 limits assumed): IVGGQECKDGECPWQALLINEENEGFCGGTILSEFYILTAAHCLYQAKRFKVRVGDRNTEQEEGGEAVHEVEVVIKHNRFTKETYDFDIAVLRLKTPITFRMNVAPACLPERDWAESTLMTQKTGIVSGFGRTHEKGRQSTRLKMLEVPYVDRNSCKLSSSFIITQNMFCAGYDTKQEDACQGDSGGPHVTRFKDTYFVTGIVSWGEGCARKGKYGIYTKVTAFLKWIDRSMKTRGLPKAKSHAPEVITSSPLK

IC50 (Coagulation factor X [1]) [nM]	IC50 (Coagulation factor X [2]) [nM]	IC50 (Coagulation factor X [3]) [nM]	inhibition (Coagulation factor X [4]) [%]	IC50 (Coagulation factor X [5]) [nM]	solubility [6] [µg/mL]	IC50 (Coagulation factor X [7]) [nM]	SMILES
790	890	650	93	1160			CCNCc1csc(-c2ccc(N3C[C@H](CNC(=O)c4ccc(Cl)s4)OC3=O)cc2)n1
4120	4230	3850	56	5120	33.2 (≈ 62.4 µM)		CN1CCN(Cc2csc(-c3ccc(N4C[C@H](CNC(=O)c5ccc(Cl)s5)OC4=O)cc3)n2)CC1
2850	2890	2620	82	3230			O=C(NC[C@H]1CN(c2ccc(-n3cccc3CN3CCCCC3)cc2)C(=O)O1)c1ccc(Cl)s1
2710	2780	2420	79	3040			O=C(NC[C@H]1CN(c2ccc(-c3nc(CN4CCCC4)cs3)cc2)C(=O)O1)c1ccc(Cl)s1
1870	1660	1650	89	1910			CNCc1csc(-c2ccc(N3C[C@H](CNC(=O)c4ccc(Cl)s4)OC3=O)cc2)n1
3810	4060	3600	62	4790			O=C(NC[C@H]1CN(c2ccc(-c3nc(CN4CCOCC4)cs3)cc2)C(=O)O1)c1ccc(Cl)s1
820	720	510	100	1030		9.46	CCN(CC)Cc1csc(-c2ccc(N3C[C@H](CNC(=O)c4ccc(Cl)s4)OC3=O)cc2)n1
1710	1580	1420	89	1980			O=C(NC[C@H]1CN(c2ccc(-n3cccc3CN3CCCC3)cc2)C(=O)O1)c1ccc(Cl)s1
980	920	870	91	1240			CN(C)Cc1csc(-c2ccc(N3C[C@H](CNC(=O)c4ccc(Cl)s4)OC3=O)cc2)n1
	11500	11000	52				O=C(NC[C@H]1CN(c2ccc(-n3c(CN4CCCCC4)cc4ccccc43)cc2)C(=O)O1)c1ccc(Cl)s1
3390	3780	3030	68	4020			CC1CCN(Cc2csc(-c3ccc(N4C[C@H](CNC(=O)c5ccc(Cl)s5)OC4=O)cc3)n2)CC1
2950	3120	2720	72	3460			O=C(NC[C@H]1CN(c2ccc(-c3nc(CN4CCCCC4)cs3)cc2)C(=O)O1)c1ccc(Cl)s1

Further lines, the compound ahead of its results:

SMILES	IC50 (Coagulation factor X [1]) [nM]	IC50 (Coagulation factor X [2]) [nM]	IC50 (Coagulation factor X [3]) [nM]	inhibition (Coagulation factor X [4]) [%]	IC50 (Coagulation factor X [5]) [nM]	solubility [6] [µg/mL]	IC50 (Coagulation factor X [7]) [nM]
CN(C)Cc1cccn1-c1ccc(N2C[C@H](CNC(=O)c3ccc(Cl)s3)OC2=O)cc1	1200	780	610	98	1390		7.24
CCN(CC)Cc1cccn1-c1ccc(N2C[C@H](CNC(=O)c3ccc(Cl)s3)OC2=O)cc1	300	460	150	100	750	6.9 (≈ 14.2 µM)	2.01
CN(C)Cc1cc2ccccc2n1-c1ccc(N2C[C@H](CNC(=O)c3ccc(Cl)s3)OC2=O)cc1	6020	5920	5780	69	6230		
O=C(NC[C@H]1CN(c2ccc(-n3cccc3CN3CCC3)cc2)C(=O)O1)c1ccc(Cl)s1	1310	810	700	92	1520		
CN1CCN(Cc2cc3ccccc3n2-c2ccc(N3C[C@H](CNC(=O)c4ccc(Cl)s4)OC3=O)cc2)CC1		13300	11300	45			
O=C(NC[C@H]1CN(c2ccc(-n3cccc3CN3CCOCC3)cc2)C(=O)O1)c1ccc(Cl)s1	3310	3190	2930	76	3520		
O=C(NC[C@H]1CN(c2ccc(-n3c(CN4CCOCC4)cc4ccccc43)cc2)C(=O)O1)c1ccc(Cl)s1	11200	11100	10100	58		25.8 (≈ 46.8 µM)	
CN1CCN(Cc2cccn2-c2ccc(N3C[C@H](CNC(=O)c4ccc(Cl)s4)OC3=O)cc2)CC1	4010	3900	3800	71	4140		
CC1CCN(Cc2cc3ccccc3n2-c2ccc(N3C[C@H](CNC(=O)c4ccc(Cl)s4)OC3=O)cc2)CC1	11900	12100	10500	56	13100		
CN(C)Cc1cccn1-c1cc(F)c(N2C[C@H](CNC(=O)c3ccc(Cl)s3)OC2=O)c(F)c1	2310	1980	1830	88	2560		
O=C(NC[C@H]1CN(c2ccc(N3CCOCC3=O)cc2)C(=O)O1)c1ccc(Cl)s1 [RIVAROXABAN]		510		100	860		
CCN(CC)Cc1cc2ccccc2n1-c1ccc(N2C[C@H](CNC(=O)c3ccc(Cl)s3)OC2=O)cc1	5450	6020	5320	61	6110		
CC1CCN(Cc2cccn2-c2ccc(N3C[C@H](CNC(=O)c4ccc(Cl)s4)OC3=O)cc2)CC1	3530	3450	3220	70	3780		
O=C(NC[C@H]1CN(c2cc(F)c(-n3cccc3CN3CCCC3)c(F)c2)C(=O)O1)c1ccc(Cl)s1	3060	2980	2790	73	3670	20.4 (≈ 39.2 µM)	
CN(C)Cc1cccn1-c1ccc(N2C[C@H](CNC(=O)c3ccc(Cl)s3)OC2=O)cc1F	1330	910	650	90	1580	10.2 (≈ 21.4 µM)	6.58
